The values that follow come from ChEMBL document CHEMBL1153536, “5-lipoxygenase-activating protein inhibitors: development of 3-[3-tert-butylsulfanyl-1-[4-(6-methoxy-pyridin-3-yl)-benzyl]-5-(pyridin-2-ylmethoxy)-1H-indol-2-yl]-2,2-dimethyl-propionic acid (AM103)” (J Med Chem, 2009).

SMILES strings stand for the structures.

In general, IC50 refers to the concentration that gives 50% inhibition. The bioavailability is the share of a dose that reaches the circulation, judged against a reference dose that is usually intravenous. As a reminder, the Cmax is the highest concentration seen after dosing. The AUC is the area under the concentration-time curve, a measure of exposure. A low value points to low exposure. Usually half-life stands for the time needed for the level to fall by half in the phase considered. The low end stands for rapid decline, the high end for slow decline. As usually defined, the inhibition is the relative decrease from the control value, in per cent. Read a high inhibition as a strong effect.

The target of data set [1] is T1, Arachidonate 5-lipoxygenase-activating protein (Homo sapiens, UniProt P20292).
T1 sequence (P20292 whole entry): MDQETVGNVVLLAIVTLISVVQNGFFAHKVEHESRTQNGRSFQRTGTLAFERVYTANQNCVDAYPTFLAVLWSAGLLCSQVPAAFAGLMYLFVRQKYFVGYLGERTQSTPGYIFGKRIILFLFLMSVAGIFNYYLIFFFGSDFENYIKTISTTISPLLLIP
In words: Displacement of [3H]3-[5-(pyrid-2-ylmethoxy)-3-tert-butylthio-1-benzyl-indol-2-yl]-2,2-dimethylpropionic acid from FLAP in human polymorphonuclear cell membrane. Background: Displacement assays read how much labelled ligand stays bound in the presence of the test substance.

Data set [2] can be described thus: Inhibition of calcium ionophore A-23187-stimulated LTB4 production in human leukocytes by ELISA. Type of data set: functional, cell-based. The note with it: Leukocyte. Summed up:
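Dextran-sedimented, hypotonically lysed human leukocytes at 1.25 × 10^5 cells/mL, preincubated 5 min at 37 °C with compound in DMSO. Stimulated 5 min at 37 °C with A23187 (5 μL of 0.5 mM into 250 μL). Supernatant LTB4 measured by ELISA at 1:4 dilution; IC50 by nonlinear regression of % inhibition vs log concentration.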
A general note: ELISA stands for enzyme-linked immunosorbent assay.

The next data set deals with Blood. The data set can be described thus: Inhibition of calcium ionophore A-23187-stimulated LTB4 production in human whole blood by ELISA. Type of data set: functional, tissue-based. The procedure, abridged:
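Heparinized human whole blood preincubated 15 min at 37 °C with compound in DMSO. Stimulated 30 min at 37 °C with A23187 (2 μL of 1.5 mM into 150 μL). Plasma LTB4 measured by ELISA at 1:100 dilution; IC50 by nonlinear regression. A single value is one assay averaging two donors.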

The target in data set [3] is T2, Cytochrome P450 3A4 (Homo sapiens, UniProt P08684). In words: Inhibition of CYP3A4. It is filed as ADME.
The next data set has as its target Cytochrome P450 2C9 (Homo sapiens, UniProt P11712). In words: Inhibition of CYP2C9. It is filed as ADME.
The target of a further data set is Cytochrome P450 2D6 (Homo sapiens, UniProt P10635). In words: Inhibition of CYP2D6. Type of data set: ADME.
Data set [4] in a line: Bioavailability in Sprague-Dawley rat at 2 mg/kg, iv and 10 mg/kg, po. It is filed as ADME, organism-based. The note with it: Sprague-Dawley, in vivo. The procedure, abridged:
(§1)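 Male rats fasted overnight, 2 or 3 per route. Dosing was 2 mg/kg i.v. as a jugular bolus in PEG400/ethanol/water (40/10/50) and 10 mg/kg p.o. by gavage in 0.5% methylcellulose. Jugular cannula blood was sampled up to 24 h (8-9 samples). Plasma was acetonitrile-precipitated with buspirone internal standard and quantified by LC-MS/MS, positive ESI MRM, calibration […], LLOQ 1-5 ng/mL.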

Data set [5] can be described thus: Cmax in Sprague-Dawley rat after 10 mg/kg oral dose. The arrangement: dose 10 mg/kg, route oral. The note with it: in vivo. Type of data set: ADME, organism-based. The procedure, abridged:
as §1

The nature of data set [6]: AUC in Sprague-Dawley rat at 10 mg/kg, po. It is filed as ADME, organism-based. The note with it: plasma. The arrangement: dose 10 mg/kg, route oral. Summed up:
as §1

A short description of data set [7]: Clearance in Sprague-Dawley rat at 2 mg/kg, iv and 10 mg/kg, po. Type of data set: ADME, organism-based. The note with it: in vivo. Summed up: as §1
Data set [8] in a line: Volume of distribution at steady state in Sprague-Dawley rat at 2 mg/kg, iv and 10 mg/kg, po. Type of data set: ADME, organism-based. The note with it: in vivo, read-out: Vdss. Summed up:
as §1

Data set [9] is described as follows: Half life in Sprague-Dawley rat at 2 mg/kg, iv after 6 to 24 hrs. It is filed as ADME, organism-based. On the set-up: dose 2 mg/kg, route intravenous. The note with it: in vivo. Summed up: as §1
For data set [10], the target named is T2, Cytochrome P450 3A4. In words: Inhibition of CYP3A4 assessed as inhibition rate.
Data set [11] in a line: Half life in Sprague-Dawley rat at 2 mg/kg, iv. Type of data set: ADME, organism-based. On the set-up: dose 2 mg/kg, route intravenous. The note with it: in vivo. Summed up: as §1
The target of the next data set is CYP3A4 (Homo sapiens, UniProt P08684). In words: Inhibition of CYP3A4 at 10 uM. Type of data set: ADME.
Data set [12] concerns the target Prostaglandin G/H synthase 1 (Homo sapiens, UniProt P23219). In words: Inhibition of COX1 in human whole blood. It is filed as tissue-based.

Sequence of Cytochrome P450 2C9 (P11712 whole entry): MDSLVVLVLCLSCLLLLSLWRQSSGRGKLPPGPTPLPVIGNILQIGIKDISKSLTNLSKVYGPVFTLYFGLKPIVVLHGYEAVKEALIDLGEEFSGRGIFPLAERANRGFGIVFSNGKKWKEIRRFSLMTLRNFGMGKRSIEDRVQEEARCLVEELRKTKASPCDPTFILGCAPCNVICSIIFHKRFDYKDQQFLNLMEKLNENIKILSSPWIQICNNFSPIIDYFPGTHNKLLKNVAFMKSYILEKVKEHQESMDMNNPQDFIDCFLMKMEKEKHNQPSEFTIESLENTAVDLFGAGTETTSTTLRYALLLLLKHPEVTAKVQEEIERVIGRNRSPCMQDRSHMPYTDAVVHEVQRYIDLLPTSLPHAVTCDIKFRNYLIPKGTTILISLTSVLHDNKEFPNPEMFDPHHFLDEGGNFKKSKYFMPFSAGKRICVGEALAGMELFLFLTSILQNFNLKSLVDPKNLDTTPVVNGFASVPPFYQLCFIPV
T2 sequence (P08684 whole entry): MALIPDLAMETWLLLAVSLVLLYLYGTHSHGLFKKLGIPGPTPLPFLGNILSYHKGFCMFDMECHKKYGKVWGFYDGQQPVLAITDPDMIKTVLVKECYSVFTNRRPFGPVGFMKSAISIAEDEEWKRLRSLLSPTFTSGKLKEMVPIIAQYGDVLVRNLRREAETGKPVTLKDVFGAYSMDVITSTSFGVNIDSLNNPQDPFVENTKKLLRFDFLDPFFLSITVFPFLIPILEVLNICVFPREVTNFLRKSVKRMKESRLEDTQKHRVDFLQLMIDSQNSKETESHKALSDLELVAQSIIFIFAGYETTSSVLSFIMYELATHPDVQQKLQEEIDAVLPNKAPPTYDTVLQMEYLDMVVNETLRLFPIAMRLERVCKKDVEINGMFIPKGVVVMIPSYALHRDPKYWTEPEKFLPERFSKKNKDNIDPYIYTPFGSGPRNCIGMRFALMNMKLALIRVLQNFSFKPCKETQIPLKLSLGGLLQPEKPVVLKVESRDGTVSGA
Sequence of Cytochrome P450 2D6 (P10635 whole entry): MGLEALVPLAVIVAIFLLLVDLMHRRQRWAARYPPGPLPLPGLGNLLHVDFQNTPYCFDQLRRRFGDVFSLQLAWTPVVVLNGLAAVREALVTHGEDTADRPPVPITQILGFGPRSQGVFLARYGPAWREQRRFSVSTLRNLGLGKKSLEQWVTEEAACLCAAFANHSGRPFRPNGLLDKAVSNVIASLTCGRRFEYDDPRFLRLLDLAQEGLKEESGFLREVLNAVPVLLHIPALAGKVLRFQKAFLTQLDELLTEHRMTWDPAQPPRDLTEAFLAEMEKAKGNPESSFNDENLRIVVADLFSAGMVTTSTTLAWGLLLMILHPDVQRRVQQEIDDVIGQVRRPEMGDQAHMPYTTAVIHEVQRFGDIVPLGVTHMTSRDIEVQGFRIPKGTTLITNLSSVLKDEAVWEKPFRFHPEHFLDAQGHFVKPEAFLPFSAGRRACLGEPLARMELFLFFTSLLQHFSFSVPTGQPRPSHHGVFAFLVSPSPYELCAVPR
Sequence of Prostaglandin G/H synthase 1 (P23219 whole entry): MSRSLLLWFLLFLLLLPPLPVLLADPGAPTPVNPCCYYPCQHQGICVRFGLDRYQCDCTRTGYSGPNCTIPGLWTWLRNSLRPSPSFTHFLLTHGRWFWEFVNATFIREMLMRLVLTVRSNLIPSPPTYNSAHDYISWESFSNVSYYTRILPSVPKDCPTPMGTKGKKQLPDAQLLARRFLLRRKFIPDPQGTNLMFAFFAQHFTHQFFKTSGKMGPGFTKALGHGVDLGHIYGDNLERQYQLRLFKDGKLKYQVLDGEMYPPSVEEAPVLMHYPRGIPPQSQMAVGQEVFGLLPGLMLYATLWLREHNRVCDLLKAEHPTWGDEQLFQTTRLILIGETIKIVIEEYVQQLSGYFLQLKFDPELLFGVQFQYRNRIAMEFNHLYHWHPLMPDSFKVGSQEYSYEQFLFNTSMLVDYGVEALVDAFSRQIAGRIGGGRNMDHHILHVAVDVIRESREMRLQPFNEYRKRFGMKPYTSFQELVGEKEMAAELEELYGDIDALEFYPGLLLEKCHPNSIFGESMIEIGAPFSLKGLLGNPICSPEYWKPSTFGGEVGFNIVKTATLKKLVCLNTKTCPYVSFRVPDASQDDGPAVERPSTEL
Sequence of CYP3A4 (P08684 whole entry): as the sequence (P08684 whole entry) above

Regarding `CC(C)(C)CCc1c(CC(C)(C)C(=O)O)n(Cc2ccc(-c3nccs3)cc2)c2ccc(OCc3ccccn3)cc12`, the results for the half-inhibitory concentration (IC50) (in [1]; in data set [2]; with Blood) were 229 nM, 5.3 nM and 4860 nM, respectively.
Turning to `CC(C)(C)Sc1c(CC(C)(C)C(=O)O)n(Cc2ccc(-c3cccnc3)cc2)c2ccc(OCc3ccccn3)cc12`, the concentration for half-maximal inhibition (IC50) in [1] was found to be 9 nM; in data set [2] it was 3.4 nM; with Blood, 370 nM; at Cytochrome P450 3A4 [3] it was 4700 nM; against Cytochrome P450 2C9 it was 15500 nM; on Cytochrome P450 2D6 it was 2600 nM. In data set [4], this molecule showed a bioavailability of 8%. In addition, the peak concentration (Cmax) in data set [5] stood at 920 ng/mL. Besides, the AUC in [6] is 1880 ng·h/mL. For the same molecule, the clearance in data set [7] was 7 mL/min/kg. Further, in data set [8], the Vd amounted to 0.38 L/kg. In addition, in data set [9], the half-life was 7.6 h.
In the case of `CC(C)(C)Sc1c(CC(C)(C)C(=O)O)n(Cc2ccc(-c3cnccn3)cc2)c2ccc(OCc3ccccn3)cc12`, the IC50 in data set [1] was determined as 28 nM; in data set [2], 12 nM; in the data set with Blood, 1650 nM.
In the case of `CC(C)(C)Sc1c(CC(C)(C)C(=O)O)n(Cc2ccc(-c3nccs3)cc2)c2ccc(OCc3ccccn3)cc12`, the TDI at Cytochrome P450 3A4 [10] is 0.033 min⁻¹. Besides, the IC50 in data set [1] turned out to be 4.8 nM; in [2], 1 nM; in the data set with Blood, 273 nM; against Cytochrome P450 3A4 [3], 1400 nM; against Cytochrome P450 2C9 it was 9100 nM; at Cytochrome P450 2D6 it was 4000 nM. In data set [4], this molecule displayed a bioavailability of 50%. Further, in data set [11], the half-life was 6.3 h. In data set [5], this molecule came in with a Cmax of 4300 ng/mL. This molecule returned an area under the curve (AUC) in data set [6] of 9540 ng·h/mL. The clearance in data set [7] stood at 8.6 mL/min/kg. The Vd in [8] was 0.71 L/kg.
Regarding `CC(C)(C)Sc1c(CC(C)(C)C(=O)O)n(Cc2ccc(-c3ncc(F)s3)cc2)c2ccc(OCc3ccccn3)cc12`, the TDI on Cytochrome P450 3A4 [10] amounted to 0.017 min⁻¹. This molecule showed a half-maximal inhibitory concentration (IC50) in data set [1] of 2.1 nM.
With `COc1nc(-c2ccc(Cn3c(CC(C)(C)C(=O)O)c(SC(C)(C)C)c4cc(OCc5ccccn5)ccc43)cc2)cs1`, on Cytochrome P450 3A4 [10], the TDI was 0.018 min⁻¹. Besides, the IC50 in data set [1] came out at 3.3 nM.
Regarding `CC(C)(C)Sc1c(CC(C)(C)C(=O)O)n(Cc2ccc(-c3cncnc3)cc2)c2ccc(OCc3ccccn3)cc12`, the half-inhibitory concentration (IC50) was determined as 7.7 nM in data set [1], 3.3 nM in data set [2] and 1040 nM in the data set on Blood.
Consider `CC(C)(C)Sc1c(CC(C)(C)C(=O)O)n(Cc2ccc(Cl)cc2)c2ccc(OCc3ccc4ccccc4n3)cc12` [QUIFLAPON], for which, at Cytochrome P450 3A4 [10], the TDI stood at 0.009 min⁻¹. The 50% inhibitory concentration (IC50) was found to be 0.5 nM in [2], 540 nM in the data set on Blood, 500 nM on Cytochrome P450 2C9 and 11000 nM at Cytochrome P450 2D6.
Turning to `Cc1ccc(-c2ccc(Cn3c(CC(C)(C)C(=O)O)c(SC(C)(C)C)c4cc(OCc5ccccn5)ccc43)cc2)cn1`, the IC50 in data set [1] is 6.5 nM; in data set [2], 1.3 nM; with Blood, 577 nM; on Cytochrome P450 2C9, 10000 nM; against Cytochrome P450 2D6, more than 10000 nM. This molecule also showed an inhibition at 10 µM at CYP3A4 of 64%.
Consider `COc1ccc(-c2ccc(Cn3c(CC(C)(C)C(=O)O)c([S+]([O-])C(C)(C)C)c4cc(OCc5ccccn5)ccc43)cc2)cn1` (stereo unspecified), for which the figures for the half-maximal inhibitory concentration (IC50) in data set [1] and in data set [2] were 793 nM and 2000 nM, respectively.
For `COc1ccc(-c2ccc(Cn3c(CC(C)(C)C(=O)O)c(S(=O)(=O)C(C)(C)C)c4cc(OCc5ccccn5)ccc43)cc2)cn1`, the half-inhibitory concentration (IC50) in [1] was determined as 205 nM; in data set [2], 59 nM; in the data set with Blood it was 3420 nM.
With `Cc1ccc(-c2ccc(Cn3c(CC(C)(C)C(=O)O)c(SC(C)(C)C)c4cc(OCc5ccccn5)ccc43)cc2)nn1`, the IC50 worked out at 27 nM in data set [1], 17 nM in [2] and 4370 nM with Blood.
`Cc1csc(-c2ccc(Cn3c(CC(C)(C)C(=O)O)c(SC(C)(C)C)c4cc(OCc5ccccn5)ccc43)cc2)n1`: at Cytochrome P450 3A4 [10], the TDI is 0.006 min⁻¹. Also, the IC50 in [1] turned out to be 7.3 nM.
Consider `CC(C)(Cc1c(C(=O)C2CCC2)c2cc(OCc3ccccn3)ccc2n1Cc1ccc(-c2nccs2)cc1)C(=O)O`, for which the IC50 in [1] is 444 nM; in data set [2] it was 130 nM; with Blood, 33500 nM.
In the case of `CC(C)(C)Sc1c(CC(C)(C)C(=O)O)n(Cc2ccc(-c3ncccn3)cc2)c2ccc(OCc3ccccn3)cc12`, the IC50 in data set [1] is 6.9 nM; in [2], 6.4 nM; in the data set on Blood, 1210 nM; on Cytochrome P450 3A4 [3], more than 10000 nM; on Cytochrome P450 2C9, more than 10000 nM; against Cytochrome P450 2D6, more than 10000 nM.
For the molecule `CC(C)(Cc1c(CC2CCC2)c2cc(OCc3ccccn3)ccc2n1Cc1ccc(-c2nccs2)cc1)C(=O)O`, the IC50 in [1] worked out at 6.6 nM; in [2] it was 1.1 nM; in the data set with Blood, 391 nM.
`Cc1cnc(-c2ccc(Cn3c(CC(C)(C)C(=O)O)c(SC(C)(C)C)c4cc(OCc5ccccn5)ccc43)cc2)s1`: at Cytochrome P450 3A4 [10], the TDI came out at 0.014 min⁻¹. The same molecule gave an IC50 in data set [1] of 4.8 nM.
Consider `COc1ccc(-c2cccc(Cn3c(CC(C)(C)C(=O)O)c(SC(C)(C)C)c4cc(OCc5ccccn5)ccc43)c2)cn1`, for which the half-inhibitory concentration (IC50) in [1] turned out to be 5.5 nM; in [2], 1.2 nM; in the data set on Blood, 934 nM; in data set [12] it was 420 nM.
For the molecule `CC(C)(C)Sc1c(CC(C)(C)C(=O)O)n(Cc2ccc(Cl)cc2)c2ccc(OCc3ccccn3)cc12`, the concentration for half-maximal inhibition (IC50) in [1] is 1.7 nM; in data set [2], 0.8 nM; in the data set with Blood, 512 nM; on Cytochrome P450 3A4 [3], 11500 nM; against Cytochrome P450 2C9, 1000 nM; against Cytochrome P450 2D6, more than 30000 nM.
Turning to `CC(C)(Cc1cc2cc(OCc3ccccn3)ccc2n1Cc1ccc(-c2nccs2)cc1)C(=O)O`, the half-inhibitory concentration (IC50) in data set [1] was determined as 299 nM; in data set [2] it was 19 nM; with Blood, 5520 nM.
